Experimental data as given in article PMC9047252 (RSC Advances, 2020).

Key:
[1] = tested on: K562/ADR cells; assay: CCK-8 antiproliferative assay, K562/ADR; format: cell-based; conditions: Homo sapiens, 72 h, read-out: IC50 K562/ADR
Method in brief: (§1)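 Cells seeded at 2500–3000 per well and held at 37 °C for 24 h, then exposed in triplicate to a range of test compound concentrations for 72 h, with 0.1% DMSO as control. CCK-8 added and incubated 2 h at 37 °C, then absorbance read at 450 nm. IC50 calculated and given as mean ± SD from three independent experiments.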

[2] = tested on: K562/ADR cells; assay: Western blot analysis, K562/ADR; format: cell-based, human; conditions: 10c 1, 5, 10 μM, 3 10 μM, 24 h
[3] = tested on: K562 cells; assay: Intracellular NO, DAF-FM DA, K562; format: cell-based, human; conditions: 10c 1, 10, 100 μM, 3 and 7 100 μM, 3 h
Method in brief: (§2)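 Cells exposed to 0.1% DMSO or test compound at 37 °C for 3 h. Harvested, PBS-washed, and loaded with DAF-FM DA (50 μmol L−1) in incubation buffer at 37 °C for 30 min. Washed again, then NO fluorescence read by fluorescence microscopy and microplate reader. Three independent experiments, mean ± SD; Student's t-test against control.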

[4] = tested on: LO2 cells; assay: CCK-8 cytotoxicity assay, LO2; format: cell-based; conditions: Homo sapiens, L02, 72 h, read-out: IC50 LO2
Method in brief: as §1

[5] = tested on: K562/ADR cells; assay: Intracellular NO, DAF-FM DA, K562/ADR; format: cell-based, human; conditions: 10c 1, 10, 100 μM, 3 and 7 100 μM, 3 h
Method in brief: as §2

[6] = tested on: K562 cells; assay: Western blot analysis, K562; format: cell-based, human; conditions: 10c 1, 5, 10 μM, 3 10 μM, 24 h
[7] = tested on: K562 cells; assay: CCK-8 antiproliferative assay, K562; format: cell-based; conditions: Homo sapiens, K562, 72 h, read-out: IC50 K562
Method in brief: as §1

[8] = tested on: HT-29 cells; conditions: read-out: IC50 in HT-29 cells; cited from earlier work

| SMILES | IC50 [1] | IC50 [7] | AKT phosphorylation [2] | AMPK and JNK phosphorylation [2] | generation of intracellular NO [3] | IC50 [4] | generation of intracellular NO [5] | AKT phosphorylation [6] | AMPK and JNK phosphorylation [6] | IC50 [8] |
| --- | --- | --- | --- | --- | --- | --- | --- | --- | --- | --- |
| C[C@H]1[C@H](OC(=O)CCC(=O)O)O[C@@H]2O[C@@]3(C)CC[C@H]4[C@H](C)CC[C@@H]1[C@@]24OO3 [compound 3, artesunate] | 36.4 ± 2.9 µM | 10.2 ± 0.135 µM | clearly reduced the levels of AKT phosphorylation | up-regulated the levels of AMPK and JNK phosphorylation | increased the intracellular NO levels | 19.9 ± 0.331 µM | increased the intracellular NO levels | clearly reduced the levels of AKT phosphorylation | up-regulated the levels of AMPK and JNK phosphorylation | – |
| C[C@@H]1CC[C@H]2[C@@H](C)C(=O)O[C@@H]3O[C@@]4(C)CC[C@@H]1[C@]32OO4 [compound 1, Artemisinin] | > 200 µM | 11.1 ± 0.832 µM | – | – | – | 83.3 ± 1.99 µM | – | – | – | – |
| O=C(CCCO[N+](=O)[O-])Oc1ccccc1C(=O)Oc1ccc(-c2cc(=S)ss2)cc1 [NOSH-1] | – | – | – | – | – | – | – | – | – | 0.048 µM |
| Oc1ccc(-c2cc(=S)ss2)cc1 [compound 4, 5-(4-hydroxyphenyl)-3H-1,2-dithiole-3-thione] | > 200 µM | > 200 µM | – | – | – | > 200 µM | – | – | – | – |
| O=[N+]([O-])O[C@@H]1CO[C@H]2[C@@H]1OC[C@@H]2O [compound 7, isosorbide 5-mononitrate] | > 200 µM | > 200 µM | – | – | increased the intracellular NO levels | > 200 µM | increased the intracellular NO levels | – | – | – |

Now from value to molecule, other results behind:

| IC50 [1] | IC50 [7] | SMILES | AKT phosphorylation [2] | AMPK and JNK phosphorylation [2] | generation of intracellular NO [3] | IC50 [4] | generation of intracellular NO [5] | AKT phosphorylation [6] | AMPK and JNK phosphorylation [6] | IC50 [8] |
| --- | --- | --- | --- | --- | --- | --- | --- | --- | --- | --- |
| 28.1 ± 1.09 µM | 8.67 ± 0.277 µM | C[C@H]1[C@@H](O)O[C@@H]2O[C@@]3(C)CC[C@H]4[C@H](C)CC[C@@H]1[C@@]24OO3 [compound 2, dihydroartemisinin] | – | – | – | 19.9 ± 1.66 µM | – | – | – | – |
| 3.26 ± 0.082 µM | 0.367 ± 0.011 µM | COC(=O)C[C@](O)(CCCC(C)(C)O)C(=O)O[C@@H]1C(OC)=C[C@]23CCCN2CCc2cc4c(cc2[C@H]13)OCO4 [HHT, homoharringtonine] | – | – | – | 0.915 ± 0.149 µM | – | – | – | – |
| 9.16 ± 0.658 µM | 0.672 ± 0.056 µM | COc1cccc2c1C(=O)c1c(O)c3c(c(O)c1C2=O)C[C@@](O)(C(=O)CO)C[C@@H]3O[C@H]1C[C@H](N)[C@H](O)[C@H](C)O1 [ADR, adriamycin] | – | – | – | 2.74 ± 0.123 µM | – | – | – | – |
